Assay outcomes from PubChem.
In the library only some 4.2% were active in any assay of this set; here they are far more common.
OX1R antag-1: blocks the human orexin 1 receptor; OX1R-expressing cells, FRET antagonist read-out; hit rate 1.8% among 330,000; AID 485270; O43613; inhibition, % at 6.6 µM; in the data active means inhibition mostly above about 38%, no sharp cut-off; inactive means mostly below about 40%;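 further: 0% = agonist challenge alone and 100% = reference antagonist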
Target sequence (O43613 whole entry, looked up): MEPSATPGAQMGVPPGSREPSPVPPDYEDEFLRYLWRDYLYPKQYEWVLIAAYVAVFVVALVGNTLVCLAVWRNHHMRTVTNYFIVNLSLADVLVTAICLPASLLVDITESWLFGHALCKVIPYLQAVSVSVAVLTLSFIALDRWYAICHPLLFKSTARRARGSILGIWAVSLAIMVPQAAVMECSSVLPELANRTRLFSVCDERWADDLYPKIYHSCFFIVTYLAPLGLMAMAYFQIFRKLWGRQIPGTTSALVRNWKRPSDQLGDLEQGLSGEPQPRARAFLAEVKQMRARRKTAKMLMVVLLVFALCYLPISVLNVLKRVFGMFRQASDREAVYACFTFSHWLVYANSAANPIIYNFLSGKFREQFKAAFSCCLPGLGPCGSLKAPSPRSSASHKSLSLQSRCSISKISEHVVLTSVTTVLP
CHO parental Ca: counter-screen: ATP calcium response change in parental CHO cells; inhibition, % at 5.6 µM; parental CHO-K1, ATP-induced calcium, Fluo-8 fluorescence; hit rate 0.63% among 330,000; AID 463079;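 active means inhibition above that plate's mean sample inhibition plus 3 SD, cut at about 26% in these data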;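 further: 0% = ATP-challenged DMSO wells and 100% = DMSO wells without ATP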
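Material – parental CHO cells · Reagent – ATP stimulus · Compound – single nominal dose of 5.6 µM per compound · Detection – Fluo-8 fluorescence · Read-out basis – percent inhibition of calcium signal · Controls – ATP-challenged DMSO wells low, unchallenged DMSO wells high · Repeats – no replicates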
TAAR1 ag: human TAAR1 agonism; CHO RD-HGA16 TAAR1, Fluo-8 calcium fluorescence; vehicle wells 0%, saturating PEA agonist 100%; hit rate 0.99% among 360,000; activation, % at 3 µM; Q96RJ0; AID 624467;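 active means activation above the mean activation of all test compounds in the run plus 3 SD, cut at about 38% in these data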
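Signal – calcium-sensitive Fluo-8 signal, excitation 470-495, emission 515-575 nm · System – RD-HGA16 (CHO) cells co-expressing Gα16 and hTAAR1 · Incubation – 17-24 h seeding, 75 min 37 °C dye, 30 min RT · Compound dosing – 3 µM single concentration · Repeats – no replicates (n 1)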
GalR3 antagonist: antagonists of human GalR3; O60755; HEK293 GalR3-CNG cAMP membrane potential fluorescence; galR3 body fused to GalR1 C-terminus; inhibition, % at 3 µM; hit rate 0.44% among 360,000; AID 651719;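 active means inhibition above the screen-wide average plus 3 SD, cut at about 13% in these data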;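 further: forskolin and galanin both at EC90 stimulate the cells; cAMP rise reported by CNG channel membrane potential dye signal; 0% = forskolin plus galanin with DMSO and 100% = forskolin alone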
TAAR1 antag: human TAAR1 antagonism. hit rate 1.5% among 360,000. CHO RD-HGA16 TAAR1, Fluo-8 calcium fluorescence, antagonist. Q96RJ0. AID 624466. inhibition, % at 3 µM;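 active means inhibition above a per-plate cutoff, the mean inhibition of test compounds on that plate plus 3 SD, cut at about 49% in these data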;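 further: 0% = DMSO plus EC80 beta-PEA response and 100% = DMSO alone without agonist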
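System: RD-HGA16 CHO cells with stable hTAAR1 and Gα16 | Probe or stimulus: EC80 β-phenethylamine stimulus | Dosing: 3 µM, single point | Times: Dye loading 75 min at 37 °C, then 30 min room temperature | Measured by: Fluo-8 calcium-sensitive fluorescence | Read-out basis: % inhibition of agonist calcium response | Replicates: n of 1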
OX1R antag-2: antagonists of human orexin 1 receptor. O43613. CHO/OX1R cells, Fluo-8 calcium fluorescence, orexin A. inhibition, % at 5 µM. hit rate 0.43% among 330,000. AID 434989;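 active means inhibition above its plate's threshold, mean inhibition of all tested compounds on the plate plus 3 SD, cut at about 37% in these data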;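 further: 0% = orexin A challenge wells and 100% = SB-334867-A antagonist wells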
The depositor's hits bear a star; · = no result shown.

SMILES	OX1R antag-1	CHO parental Ca	TAAR1 ag	GalR3 antagonist	TAAR1 antag	OX1R antag-2
NC(=O)c1ccsc1NC(=O)c1ccc([N+](=O)[O-])o1	34*	-4	8	-5	-3	32
O=c1oc2ccc3ccccc3c2cc1-c1nnc(-c2ccccc2)o1	74*	-5	4	-5	-2	-2
N#CC(C#N)=NNc1ccc(S(=O)(=O)N2CCCCC2)cc1	57*	-15	12	-3	-2	1
CC(=O)N1CCN(c2ccc(NCc3ccc(-c4ccc(Br)cc4)o3)cc2)CC1	17	10	11	1	58*	24
CCN1CCN(CCNC(=O)c2ccc(/C=C3/Sc4ccccc4N(Cc4cccc(Cl)c4)C3=O)cc2)CC1	14	-7	36	-3	56*	7
CCOC(=O)c1c(CC(C)C)csc1NC(=O)COC(=O)c1ccc(O)cc1	·	·	5	-3	26	·
O=S(=O)(c1ccc(N2CCCC2)cc1)C(F)(F)F	30	40*	16	-5	24	-8
COc1cc(C(C)=O)ccc1COc1ccc(C(=O)OCC(=O)NC(C)(C)C)cc1OC	16	-17	10	-7	32	-5
CCOC(=O)c1c(S(=O)(=O)NCC(=O)Nc2cccc(C)n2)c(C)n(C)c1C	3	-23	3	-3	-7	-7
CSc1ccc(Cn2c(C)c(C(=O)NCc3ccc(C(C)C)cc3)sc2=O)cc1	·	·	0	0	18	·
O=C(Nc1ccc(F)cc1F)N1CCCCC1c1cccnc1 (stereo unspecified)	6	-10	3	-2	9	-8
C/C(=C\c1ccccc1)C(=O)c1c(C)cc(C)[nH]c1=O	12	-8	1	-1	0	-11
Cc1cccc(C(=O)n2c(=S)nc3cc(C)ccn32)c1	41*	-12	0	-3	-13	-6
O=C(Cc1cc(=O)[nH][nH]1)N/N=C/c1cccc2ccccc12	6	-5	1	-5	1	-3
CC(C)N1C(=O)NC2(c3ccccc3)N(C)C(=O)N(C)C12c1ccccc1 (stereo unspecified)	4	-7	1	7	-14	-7
NC(=O)c1ccsc1NC(=O)COC(=O)CSc1ccc(Cl)cc1	8	42*	13	-3	42	45*
CCOC(=O)c1ccc(N2C(=O)CC(N3CCC(Nc4ccc(F)cc4)CC3)C2=O)cc1 (stereo unspecified)	5	4	8	-6	-3	-6
CCOC(=O)NNC(=O)c1[nH]c2ccc(Br)cc2c1-c1ccccc1	22	-20	5	-10	8	17
Cc1[nH]c2ccccc2c1/C=N/Nc1ccccc1[N+](=O)[O-]	67*	-18	-2	-6	-34	2
CN(C)c1ccc(Nc2ccc([N+](=O)[O-])cn2)cc1	43*	4	-4	-8	-13	-13
Cc1cccc(N2CCN(C(=O)CSCc3c(C)noc3C)CC2)c1C	30	46*	·	·	·	18
CC(=O)NC(Cc1ccc(C(C)C)cc1)C(=O)NC1CCN(c2nc(C)cc(C)n2)CC1 (stereo unspecified)	0	13	10	-6	3	-10
O=C(c1ccncc1)N1CCN(C(=O)c2ccco2)CC1	22	-28	4	-5	-13	-17
Cc1ccc(CN2[C@@H](c3ccccc3)COCCS2(=O)=O)cc1	43	-15	0	-8	5	-32
CCN(CC(=O)Nc1ccc(NC(C)=O)cc1)C(=O)c1c(C)nn(-c2ccc(F)cc2)c1Cl	1	-21	15	-4	54*	-17
CCCc1cc(C(=O)N2CCCC(C(=O)c3cc(C)c(OC)c(C)c3)C2)n(C)n1 (stereo unspecified)	37*	-29	0	-11	-26	-5
Cc1cc(-c2ccccc2)nc(N/N=C/c2ccc(O)cc2O)n1	3	-23	9	-9	45	-19
COc1ccccc1C(=O)NC(=O)COC(=O)CN1C(=O)NC2(CCCCC2C)C1=O (stereo unspecified)	2	-6	0	-2	-10	-6
O=C(Nc1nc(-c2ccccc2)cs1)c1ccc2c(=O)n3c(nc2c1)CCCCC3	51*	15	15	4	59*	21
